From ChEMBL document CHEMBL4373687, “Introducing nitrogen atoms to amidoalkylindoles: potent and selective cannabinoid type 2 receptor agonists with improved aqueous solubility” (Medchemcomm, 2019)

Experiments:
[1] = Kinetic aqueous solubility of compound in phosphate-buffer containing 1% DMSO ultrasonicated for 10 mins at pH 1.4 measured using 80-95% methanol in water as gradient for 19 mins by HPLC analysis; assay type: physicochemical; conditions: pH 1.4, 10 min
How it was run: (§1)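 Kinetic solubility: 10 mM DMSO stock diluted into 10 mM phosphate buffer pH 7.4 or 1.4 (final 1% DMSO), sonicated 10 min at room temperature, filtered 0.22 μm. Quantified by C18 HPLC against a standard curve. Gradient 80–95% methanol/water with trifluoroacetic acid over 19 min at 1.2 mL/min. n = 3.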

[2] = Kinetic aqueous solubility of compound in phosphate-buffer containing 1% DMSO ultrasonicated for 10 mins at pH 7.4 measured using 80-95% methanol in water as gradient for 19 mins by HPLC analysis; assay type: physicochemical; conditions: pH 7.4, 10 min; how it was run: as §1
[3] = target: T1, Cannabinoid receptor 1 (Homo sapiens, UniProt P21554); experiment: Agonist activity at human CB1-receptor expressed in CHO-K1 cells coexpressing G-alpha16 at 10 uM by Fluo-4-AM dye based calcium mobilization assay; assay type: cell-based; conditions: cho-k1, 10 µM
How it was run: (§2)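 CHO-K1 cells stably co-expressing Gα16 and human CB1 or CB2, seeded 24 h. Loaded with 2 μM fluo-4 AM in HBSS (with sulfinpyrazone, pH 7.4) at 37 °C for 45 min. Compound added and calcium fluorescence recorded (ex 485/em 525 nm). CP55940 positive control, DMSO negative control. Compounds with >50% activation at 10 μM got eight-point curves in triplicate, sigmoidal fit for EC50.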

[4] = target: T1, Cannabinoid receptor 1; experiment: Antagonist activity at human CB1-receptor expressed in CHO-K1 cells coexpressing G-alpha16 pre-incubated for 10 mins and later treated with 100 nM CB-receptor agonist, CP55940 by Fluo-4-AM dye based calcium mobilization assay; assay type: cell-based
How it was run: (§3)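 CHO-K1 cells stably co-expressing Gα16 and human CB1 or CB2, loaded with 2 μM fluo-4 AM in HBSS pH 7.4 at 37 °C for 45 min. Pre-incubated with compound for 10 min at room temperature, then CP55940 added at 100 nM. Peak calcium read over 60 s (ex 485/em 525 nm). Rimonabant positive control. Actives got eight-point curves in triplicate, sigmoidal fit for IC50.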

[5] = target: T1, Cannabinoid receptor 1; experiment: Antagonist activity at human CB1-receptor expressed in CHO-K1 cells coexpressing G-alpha16 at 10 uM pre-incubated for 10 mins and later treated with 100 nM CB-receptor agonist, CP55940 by Fluo-4-AM dye based calcium mobilization assay; assay type: cell-based; how it was run: as §3
[6] = Kinetic aqueous solubility of compound in phosphate-buffer containing 1% DMSO ultrasonicated for 10 mins at pH 7.4 measured using 50-95% methanol in water as gradient for 23 mins by HPLC analysis; assay type: physicochemical
How it was run: (§4)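 Kinetic solubility: 10 mM DMSO stock diluted into 10 mM phosphate buffer pH 7.4 or 1.4 (final 1% DMSO), sonicated 10 min at room temperature, filtered 0.22 μm. Quantified by C18 HPLC against a standard curve. Gradient 50–95% methanol/water with trifluoroacetic acid over 23 min at 1.0 mL/min. n = 3.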

[7] = target: T1, Cannabinoid receptor 1; experiment: Agonist activity at human CB1-receptor expressed in CHO-K1 cells coexpressing G-alpha16 by Fluo-4-AM dye based calcium mobilization assay; assay type: cell-based; conditions: read-out: EC50
[8] = target: T2, Cannabinoid receptor 2 (Homo sapiens, UniProt P34972); experiment: Antagonist activity at human CB2-receptor expressed in CHO-K1 cells coexpressing G-alpha16 at 10 uM pre-incubated for 10 mins and later treated with 100 nM CB-receptor agonist, CP55940 by Fluo-4-AM dye based calcium mobilization assay; assay type: functional, cell-based; how it was run: as §3
[9] = Kinetic aqueous solubility of compound in phosphate-buffer containing 1% DMSO ultrasonicated for 10 mins at pH 1.4 measured using 50-95% methanol in water as gradient for 23 mins by HPLC analysis; assay type: physicochemical; conditions: pH 1.4, 10 min; how it was run: as §4
[10] = target: T2, Cannabinoid receptor 2; experiment: Agonist activity at human CB2-receptor expressed in CHO-K1 cells coexpressing G-alpha16 by Fluo-4-AM dye based calcium mobilization assay; assay type: functional, cell-based; conditions: read-out: EC50
[11] = target: T2, Cannabinoid receptor 2; experiment: Antagonist activity at human CB2-receptor expressed in CHO-K1 cells coexpressing G-alpha16 pre-incubated for 10 mins and later treated with 100 nM CB-receptor agonist, CP55940 by Fluo-4-AM dye based calcium mobilization assay; assay type: functional, cell-based; conditions: cho-k1; how it was run: as §3
[12] = target: T2, Cannabinoid receptor 2; experiment: Agonist activity at human CB2-receptor expressed in CHO-K1 cells coexpressing G-alpha16 at 10 uM by Fluo-4-AM dye based calcium mobilization assay; assay type: functional, cell-based; how it was run: as §2
[13] = target: T2, Cannabinoid receptor 2; experiment: Agonist activity at human CB2-receptor expressed in CHO-K1 cells coexpressing G-alpha16 assessed as maximum efficacy by Fluo-4-AM dye based calcium mobilization assay relative to CP55940; assay type: functional, cell-based; how it was run: as §2
[14] = Kinetic aqueous solubility of compound in phosphate-buffer containing 1% DMSO ultrasonicated for 10 mins at pH 7.4 by HPLC analysis; assay type: physicochemical; conditions: pH 7.4, 10 min
How it was run: (§5)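 Kinetic solubility: 10 mM DMSO stock diluted into 10 mM phosphate buffer at pH 7.4 or 1.4 (final 1% DMSO). Sonicated 10 min at room temperature and filtered through a 0.22 μm PTFE filter. Concentration determined by reversed-phase C18 HPLC (275/290 nm) against a standard curve. n = 3.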

[15] = Kinetic aqueous solubility of compound in phosphate-buffer containing 1% DMSO ultrasonicated for 10 mins at pH 1.4 by HPLC analysis; assay type: physicochemical; conditions: pH 1.4, 10 min; how it was run: as §5
[16] = Kinetic aqueous solubility of compound in phosphate-buffer containing 1% DMSO ultrasonicated for 10 mins at pH 7.4 measured using 60-95% methanol in water as gradient for 19 mins by HPLC analysis; assay type: physicochemical; conditions: pH 7.4, 10 min
How it was run: (§6)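 Kinetic solubility: 10 mM DMSO stock diluted into 10 mM phosphate buffer pH 7.4 or 1.4 (final 1% DMSO), sonicated 10 min at room temperature, filtered 0.22 μm. Quantified by C18 HPLC against a standard curve. Gradient 60–95% methanol/water with trifluoroacetic acid over 19 min at 1.0 mL/min. n = 3.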

[17] = Kinetic aqueous solubility of compound in phosphate-buffer containing 1% DMSO ultrasonicated for 10 mins at pH 1.4 measured using 60-95% methanol in water as gradient for 19 mins by HPLC analysis; assay type: physicochemical; conditions: pH 1.4, 10 min; how it was run: as §6
[18] = target: T1, Cannabinoid receptor 1; experiment: Agonist activity at human CB1-receptor expressed in CHO-K1 cells coexpressing G-alpha16 assessed as maximum efficacy by Fluo-4-AM dye based calcium mobilization assay relative to CP55940; assay type: cell-based; how it was run: as §2

T1 sequence (P21554 whole entry): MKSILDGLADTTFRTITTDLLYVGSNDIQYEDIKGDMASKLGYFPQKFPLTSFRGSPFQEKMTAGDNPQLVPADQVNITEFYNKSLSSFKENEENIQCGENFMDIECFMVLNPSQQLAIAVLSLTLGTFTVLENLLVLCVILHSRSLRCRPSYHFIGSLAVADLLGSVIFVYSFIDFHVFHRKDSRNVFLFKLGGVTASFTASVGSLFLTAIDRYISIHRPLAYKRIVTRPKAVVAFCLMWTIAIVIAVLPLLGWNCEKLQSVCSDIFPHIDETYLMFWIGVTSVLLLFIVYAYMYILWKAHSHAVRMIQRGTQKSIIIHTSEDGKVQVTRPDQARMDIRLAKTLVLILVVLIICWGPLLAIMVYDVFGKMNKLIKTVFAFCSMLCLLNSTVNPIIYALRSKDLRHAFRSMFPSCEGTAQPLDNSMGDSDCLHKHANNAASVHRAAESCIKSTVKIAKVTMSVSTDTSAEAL
T2 sequence (P34972 whole entry): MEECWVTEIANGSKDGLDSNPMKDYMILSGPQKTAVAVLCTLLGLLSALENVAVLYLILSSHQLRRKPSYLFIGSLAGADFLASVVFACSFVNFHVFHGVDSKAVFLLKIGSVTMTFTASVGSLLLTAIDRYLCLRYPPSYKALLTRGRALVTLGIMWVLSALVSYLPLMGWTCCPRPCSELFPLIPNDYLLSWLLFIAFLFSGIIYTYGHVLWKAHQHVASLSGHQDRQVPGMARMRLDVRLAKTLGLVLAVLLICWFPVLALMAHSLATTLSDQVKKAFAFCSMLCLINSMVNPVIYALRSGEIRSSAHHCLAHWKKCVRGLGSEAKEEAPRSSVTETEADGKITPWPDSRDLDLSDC

| SMILES | Activity [3] [%] | IC50 [4] | inhibition at 10 µM [5] [%] | EC50 [7] [nM] | inhibition [8] [%] | EC50 [10] [nM] | IC50 [11] | Activity [12] [%] | Emax [13] [%] | further results |
| --- | --- | --- | --- | --- | --- | --- | --- | --- | --- | --- |
| O=C(NC12CC3CC(CC(C3)C1)C2)c1cc2ccccc2n1CCCCO | – | – | – | – | – | – | – | – | – | Kinetic_solubility [1]: 16.77 uM/L; log(Kinetic_solubility) [1]: -4.78; Kinetic_solubility [2]: 23.71 uM/L; log(Kinetic_solubility) [2]: -4.63 |
| O=C(NC12CC3CC(CC(C3)C1)C2)c1cn(CCN2CCOCC2)c2ncccc12 | < 50 | Not Active | < 50 | > 10000 | < 50 | 48 | Not Active | > 50 | 25.7 | Kinetic_solubility [6]: 69.43 uM/L; log(Kinetic_solubility) [6]: -4.15; Kinetic_solubility [9]: 86.6 uM/L; log(Kinetic_solubility) [9]: -4.06 |
| O=C(NC12CC3CC(CC(C3)C1)C2)c1nc2ccccc2n1CCCCCO | < 50 | Not Active | < 50 | > 10000 | < 50 | 67 | Not Active | > 50 | 64 | Kinetic_solubility [14]: 32.88 uM/L; log(Kinetic_solubility) [14]: -4.48; Kinetic_solubility [15]: 96 uM/L; log(Kinetic_solubility) [15]: -4.02 |
| O=C(NC12CC3CC(CC(C3)C1)C2)c1n[nH]c2ccccc12 | > 50 | Not Active | < 50 | 17100 | < 50 | 86 | Not Active | > 50 | 73.9 | Kinetic_solubility [16]: < 10 uM/L; log(Kinetic_solubility) [16]: < -5; Kinetic_solubility [17]: < 10 uM/L; log(Kinetic_solubility) [17]: < -5; Emax [18]: 67.3% |
